Tests used:
CEM-SS [1] = assay: Maximum protection of human T-lymphoblastic cells(CEM-SS) from cytopathic effects of HIV-1 by the compound; assay type: functional
Procedure, shortened: (§1)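 CEM-SS cells kept in phenol-red-free RPMI 1640 with 5% fetal bovine serum, 2 mM L-glutamine and 50 μg/mL gentamicin, seeded at 2.0×10^5 cells/mL. Infected with HIV-1 RF (HTLV-III_RF) or left uninfected. Compound dissolved in DMSO, diluted in medium (final DMSO ≤1%), tested over <0.1 to >10 μM. Incubated 6 days at 37 °C, 5% CO2. Viability read by XTT-tetrazolium; quadruplicate infected wells, duplicate uninfected wells.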

CEM-SS [2] = assay: Concentration inhibiting HIV-1 induced cytopathic effects in human T-lymphoblastic cells(CEM-SS) and essentially halted HIV-1 replication.; assay type: functional, cell-based; procedure, shortened: as §1
CEM-SS [3] = assay: Potency to inhibit HIV-1 induced cytopathic effects in human T-lymphoblastic cells(CEM-SS) and essentially halted HIV-1 replication.; assay type: functional, cell-based; procedure, shortened: as §1
[4] = Apparent in vitro therapeutic induces(TI) of the compound; assay type: ADME
CEM-SS [5] = assay: Inhibition of HIV-1 replication in CEM-SS human lymphoblastoid cells in vitro; assay type: functional, cell-based
Procedure, shortened: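 CEM-SS cells infected with HIV-1 RF and treated with a concentration range for 6 days at 37 °C, 5% CO2 (final DMSO ≤1%). Cell-free supernatant assayed for viral reverse transcriptase activity, p24 antigen and syncytium-forming units. Values expressed as percent of infected, untreated controls; each point is the mean of at least quadruplicate determinations.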

[6] = test system: CEM-SS cells (Homo sapiens); assay: Cytotoxicity against CEM-SS cells

SMILES | IC50 (CEM-SS [2]) [µM] | EC50 (CEM-SS [3]) [µM] | Therapeutic indices [4] [TI] | EC50 (CEM-SS [5]) [µM] | Max protection (CEM-SS [1]) [%] | IC50 [6] [µM]
CCCc1cc(=O)oc2c3c(c4c(c12)OC(C)(C)C=C4)O[C@H](C)[C@@H](C)[C@H]3OC | 19 |  |  |  | 35 | 
CCCc1cc(=O)oc2c3c(c4c(c12)OC(C)(C)C=C4)O[C@H](C)[C@H](C)C3=O | 27 |  |  |  |  | 
CCCc1cc(=O)oc2c3c(c4c(c12)OC(C)(C)C=C4)O[C@H](C)[C@@H](C)[C@@H]3OC(C)=O | 13 | 2.7 | 5 |  | 100 | 
CCCc1cc(=O)oc2c3c(c4c(c12)OC(C)(C)C=C4)O[C@H](C)[C@H](C)[C@@H]3O [CALANOLIDE C] | 30 |  |  |  | 30 | 
CCCC1CC(=O)Oc2c(C(=O)C(C)C(C)O)c(O)c3c(c21)OC(C)(C)C=C3 (stereo unspecified) [CALANOLIDE E2] | 25 |  |  |  |  | 

Second part, led by results:

IC50 (CEM-SS [2]) [µM] | EC50 (CEM-SS [3]) [µM] | Therapeutic indices [4] [TI] | EC50 (CEM-SS [5]) [µM] | SMILES | Max protection (CEM-SS [1]) [%] | IC50 [6] [µM]
21 |  |  |  | CCCc1cc(=O)oc2c3c(c4c(c12)OC(C)(C)C=C4)O[C@H](C)[C@@H](C)[C@@H]3OC |  | 
15 | 0.4 | 37 |  | CCCc1cc(=O)oc2c3c(c4c(c12)OC(C)(C)C=C4)O[C@H](C)[C@@H](C)[C@H]3O [(+)-CALANOLIDE B] | 100 | 
20 | 0.1 | 200 | 0.08 | CCCc1cc(=O)oc2c3c(c4c(c12)OC(C)(C)C=C4)O[C@H](C)[C@@H](C)[C@@H]3O [CALANOLIDE A] | 100 | 16

Source: ChEMBL document CHEMBL1125492, “The calanolides, a novel HIV-inhibitory class of coumarin derivatives from the tropical rainforest tree, Calophyllum lanigerum” (J Med Chem, 1992)
